From PubChem
MC4R antag cAMP: human MC4R antagonism in cAMP assay; P32245; MC4R-expressing cells, MTII-stimulated cAMP, LANCE TR-FRET; inhibition, % at 6.5 µM; 0.48% of 360,000 active; AID 540295;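 active means inhibition above its plate's cutoff, the mean of tested wells on that plate plus 3 SD, cut at about 29% in these data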;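 further: 0% = Melanotan II alone and 100% = Melanotan II plus saturating MCL0020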
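Assay system: U2OS cells stably expressing human melanocortin 4 receptor (MC4R) / Dosing: 6.5 µM / Timing: compound 30 min, challenge 1 h, detection 1 h / Measured by: Eu-cAMP/anti-cAMP TR-FRET, emission 671 nm / Replicates: singlicate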
NR2E3 ag-1: activates human NR2E3 receptor | Q9Y5X4 | CHO-S Gal4-NCOR/VP16-NR2E3 two-hybrid, luciferase | inhibition of corepressor binding, % at 3.98 µM | 0.35% of 360,000 active | AID 602229;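 active means inhibition above the mean of all tested compounds plus 3 SD, cut at about 70% in these data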;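 further: 0% = DMSO with NR2E3 transfected cells and 100% = cells lacking NR2E3 construct; higher means lower luciferase signal from less NR2E3 corepressor binding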
Rev-erbA mod: modulators of human Rev-erb alpha DNA binding; P20393; Rev-erbα–FITC-DNA binding, fluorescence polarization, 90 min; activity, % at 10 µM; 0.79% of 370,000 active;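 active means activity above about 14%, limit read from the data; passing the limit was not always enough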;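 further: 0% = DMSO wells with 35 nM protein and 100% = DMSO wells with 750 nM protein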
Target sequence (P20393 whole entry, looked up): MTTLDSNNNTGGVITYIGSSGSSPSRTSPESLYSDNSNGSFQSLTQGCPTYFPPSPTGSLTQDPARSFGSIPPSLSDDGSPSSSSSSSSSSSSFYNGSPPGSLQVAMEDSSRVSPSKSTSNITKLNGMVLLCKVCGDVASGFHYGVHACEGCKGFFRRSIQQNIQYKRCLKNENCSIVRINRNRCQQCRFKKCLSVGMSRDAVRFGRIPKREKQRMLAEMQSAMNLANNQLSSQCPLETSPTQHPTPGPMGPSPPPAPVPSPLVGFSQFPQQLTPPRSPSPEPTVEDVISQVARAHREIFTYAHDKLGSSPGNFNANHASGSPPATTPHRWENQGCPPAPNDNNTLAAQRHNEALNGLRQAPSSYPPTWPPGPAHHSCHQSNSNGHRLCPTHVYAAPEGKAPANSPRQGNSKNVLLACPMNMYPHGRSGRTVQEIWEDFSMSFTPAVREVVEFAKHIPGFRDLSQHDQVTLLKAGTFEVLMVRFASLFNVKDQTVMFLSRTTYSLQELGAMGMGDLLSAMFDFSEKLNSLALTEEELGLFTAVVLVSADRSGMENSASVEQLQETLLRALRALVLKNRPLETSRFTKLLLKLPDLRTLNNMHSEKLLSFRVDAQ
PG9 Ab binder: PG9 antibody binding by small molecule; TR-FRET gp120-PG9 antibody binding; inhibition, % at 6.7 µM; 0.43% of 360,000 active; in the data active means inhibition above about 8.5%
MC4R barr agon: activates human MC4R beta-arrestin recruitment; P32245; activation, % at 8.9 µM; 0.98% of 360,000 active; AID 540308; U2OS MC4R beta-arrestin complementation, luminescence; percent of melanotan II response, DMSO zero;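 active means activation above a per-plate cutoff, the mean activation of sample wells on that plate plus 3 SD, cut at about 8% in these data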
NR2E3 ag-2: NR2E3 (human) agonism | Q9Y5X4 | 0.12% of 320,000 active | GST-NR2E3/biotin-RetCOR TR-FRET, 1536-well | inhibition of corepressor binding, % at 4.78 µM | AID 2300;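 active means percent inhibition above the cutoff of mean plus 3 SD of all tested compounds, set per screening campaign, cut at about 20% in these data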;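 further: 0% = DMSO wells and 100% = biotin wells as full block of FRET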
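Test system – NR2E3–RetCOR corepressor complex · Quantity – NR2E3 fusion 1.35 nM · Buffer or medium – Tris pH 7.5 · Incubation – Compound–protein incubation for 5 h at 4 °C · Technique – TR-FRET, Eu(K)-anti-GST donor, streptavidin-D2 acceptor, ex 340, em 617/671 nm · Evaluation – percent inhibition of 671/617 nm emission ratio versus biotin and DMSO controls · Plate – 1536-well format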
NR1D1 mod conf: confirmation of modulators of human Rev-erb alpha DNA binding; 61% of 3,000 active; activation, % at 25 µM; AID 1259319; shares compounds with Rev-erbA mod; Rev-erb alpha FITC-DNA binding, fluorescence polarization, 90 min;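 active means activation at or above a set limit, or at least 3 SD above the negative control mean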;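 further: 0% = 35 nM protein with DMSO and 100% = 750 nM protein high control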
RORg DNA counter: affects RORgamma DNA binding in a Rev-erb alpha counter-screen. 8% of 910 active. IC50, µM. shares compounds with Rev-erbA mod. purified RORgamma protein-FITC-DNA binding, fluorescence polarization;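 active means Compounds whose fitted half-maximal concentration for disrupting protein-DNA binding is below 10 micromolar; the record names Rev-erb in its text, so the target is in doubt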
The depositor's hits bear a star; i = inactive; · = no result shown. The list is not random: actives were taken first. Their share in the collection is about 2.7%.

SMILES	MC4R antag cAMP	NR2E3 ag-1	Rev-erbA mod	PG9 Ab binder	MC4R barr agon	NR2E3 ag-2	NR1D1 mod conf	others
Cc1cc(C)n2nc(-c3ccc(Br)cc3)cc2n1	1.0	-114.1	27.1*	-2.0	0.3	0.8	2.6
O=S(=O)(c1ccccc1)N1CCN(Cc2ccccc2)c2ccccc21	5.8	-8.4	25.0*	-1.8	-0.7	·	16.7*
Cc1nc(N)c(C#N)c(-c2ccccc2)c1C	5.4	-31.2	0.8	-2.6	-2.3	-0.9	·
Nc1c(Sc2ccccc2)c(=O)[nH]c(=O)n1Cc1ccccc1	-7.8	-7.0	-7.2	1.0	-1.1	-0.1	·
Cc1ccc(-n2nc(C)c3c(-c4cccs4)c(C#N)c(N)nc32)cc1	15.3	-50.9	60.1*	-0.2	-1.4	2.5	30.3*
Cc1c(NS(=O)(=O)c2cccc([N+](=O)[O-])c2)c(=O)n(-c2ccccc2)n1C	6.9	-6.3	-3.9	1.8	0.6	-4.6	·
COC(=O)c1cccc(Cn2ccc3ccc(-c4ccc5ccn(C(=O)c6ccccc6OC)c5c4)cc32)c1	·	·	34.1*	·	·	·	58.0*	RORg DNA counter=i
O=C(Nc1ccc(O)c(-c2nc3ccccc3s2)c1)C1=COCCO1	-5.9	-40.6	494.0*	0.2	2.9	-3.8	258.9*	RORg DNA counter=>40
O=C(Nc1ccc(N2CCCC2)cc1)c1cc(Br)ccc1Cl	7.2	3.4	3.4	3.5	-0.3	4.6	·
CCCCOc1ccc(C(=O)n2ccc3ccc(-c4ccc5ccn(Cc6ccccc6)c5c4)cc32)cc1	·	·	39.6*	·	·	·	44.6*	RORg DNA counter=>40
CN1CCN(S(=O)(=O)c2cccc(C(=O)NCCC3=CCCCC3)c2)CC1	0.6	-3.0	-2.3	-0.1	-4.3	-4.8	·
CCOCCCNC(=S)N1CCN(c2nc(-c3ccccc3)cs2)CC1	1.0	-6.2	-5.1	-0.8	-1.8	-1.9	·
CN(CC(=O)Nc1ccccc1C(F)(F)F)C(=O)CCc1nc2sc3c(c2c(=O)[nH]1)CCCC3	10.2	2.1	30.1*	5.4	-1.6	3.7	22.4*
COc1cc(C(=O)NCC(=O)NCCCSc2ccccc2)cc(OC)c1OC	6.8	0.8	-0.8	-1.7	-3.0	3.3	·
CC(Sc1nc2sccc2c(=O)n1-c1ccccc1)C(N)=O (centres undefined)	6.2	1.1	-2.0	-0.6	-0.6	-2.4	·
COC(=O)c1cn(-c2ccc(Cl)cc2)c(=O)c2ccccc12	-0.6	-9.6	1.4	-0.6	0.3	2.8	·
Cn1nc(-c2ccc(C(=O)Nc3ccc(F)cc3)cc2)c2ccccc2c1=O	3.2	-14.1	·	·	0.9	0.4	·
COc1ccccc1NCC(=O)N/N=C/C=C/c1ccccc1	-14.7	-59.8	7.3	-4.6	-1.2	-0.4	·
Cc1ccc(C)c(NC(=O)Cn2nc(-c3ccccc3)nc2-c2ccccc2)c1	1.9	-9.0	2.4	2.2	1.9	0.1	·
CC(=O)CSc1ncnc2c1oc1ccccc12	3.6	-32.3	-3.8	-20.5	-3.2	0.8	·
O=C(CC(c1ccccc1)c1ccccc1O)NCCc1ccccc1 (centres undefined)	4.8	-41.6	5.2	-0.8	-0.4	2.2	·
COc1ccc(NC(=O)c2cc(-c3cccnc3)nc3c(C)c(C)ccc23)c(OC)c1	1.7	-19.6	-6.1	1.6	-0.9	4.9	·
O=C(Nc1cccc(C(F)(F)F)c1)c1cc(Br)cc2c1OCC2	4.6	-25.8	28.4*	-0.1	-0.7	-1.1	30.5*	RORg DNA counter=4.46*
O=C(Nc1nc2ccsc2c(=O)s1)c1ccc(Cl)cc1	5.3	-21.7	109.7*	0.4	-0.4	-8.3	44.0*	RORg DNA counter=>40
CC(C)c1cc(C(=O)OCC(=O)NC(=O)NCc2ccco2)c(O)c(C(C)C)c1	20.9	-7.1	16.1*	-2.4	-2.1	-3.7	5.6
SMILES	MC4R antag cAMP	NR2E3 ag-1	Rev-erbA mod	PG9 Ab binder	MC4R barr agon	NR2E3 ag-2	NR1D1 mod conf	others
O=[N+]([O-])c1ccc(N=Nc2ccc(O)cc2O)cc1	-0.9	-9.7	36.7*	-8.2	-0.6	3.1	23.4*
Cc1ccc(OCC(=O)O/N=C(\N)c2ccncc2)cc1C	-1.8	-107.2	22.5*	1.2	-1.9	6.1	-3.2
CCc1nnc(NC(=O)c2oc3ccc(Br)cc3c2C)s1	-2.3	-66.8	41.5*	2.2	1.2	·	40.5*	RORg DNA counter=>40
COc1ccc(C(=O)CCC(C)(C)[N+](=O)[O-])cc1	2.1	-19.4	-4.7	0.4	-1.2	0.4	·
N#C/C(=C\c1ccc(O)cc1)c1nc2ccccc2o1	-11.6	-88.6	7.3	-1.1	-2.8	0.0	·
CCCCCCc1cc2cc(C(=O)Nc3ccccc3)c(=O)oc2cc1O	4.3	-19.1	90.8*	-0.4	-0.1	8.1	43.2*	RORg DNA counter=6.34*
COc1ccc(CN(CC(=O)NCC2CCCO2)C(=O)CCC(=O)Nc2nccs2)cc1 (centres undefined)	14.7	-23.3	-1.7	-2.7	-1.7	4.5	·
CN(C)c1ccc(/C=C(/C#N)C(=O)NCc2ccccc2)o1	-9.2	-64.4	32.8*	-28.4	-1.4	-5.2	10.6
CCCCN(CCCC)Cc1cc(=O)oc2cc(C)cc(C)c12	·	-11.2	18.9*	-0.7	·	·	-0.8
N#C/C(=C\c1ccc(-c2ccc(C(=O)O)cc2)o1)c1nc2ccccc2[nH]1	-2.9	-20.9	41.9*	-6.9	0.3	·	27.2*
O=C(CN1C(=O)c2cccc3cccc1c23)N1CCN(c2cccc(Cl)c2)CC1	9.1	-29.5	49.4*	1.0	-1.8	-5.0	27.1*
COc1ccc(N/C=C(\C=C\C#N)S(=O)(=O)c2ccccc2)cc1	4.6	-14.2	22.0*	1.2	2.8	0.8	2.6
CCN(CC)CCN1C(=O)C(O)=C(C(=O)c2cccs2)C1c1ccccn1 (centres undefined)	3.7	-23.7	1.8	1.4	-2.2	1.6	·
Cc1cccc(-c2nnc3sc(-c4ccccc4)nn23)c1	-6.2	-18.1	82.3*	-0.6	0.5	-5.0	135.4*
Cc1ccc(NC(=O)COc2coc(CN3CCc4ccccc43)cc2=O)c(C)c1	2.0	21.5	0.6	-3.6	-1.7	3.2	·
COc1cccc(-c2nc3sc4c(c3c(=O)[nH]2)CCCCC4)c1	11.4	-32.0	26.3*	-1.3	-2.7	-1.9	1.6
N#C/C(=C/c1ccccc1)C(=O)NCc1ccccc1	0.9	-8.2	-3.9	-2.6	-0.7	-1.2	·
COc1ccc(NC(=O)NNC(=O)c2cc3ccccc3cc2O)cc1	10.2	-34.9	45.5*	-1.2	-2.1	-1.7	29.6*	RORg DNA counter=>40
Cc1oc(-c2ccc(Cl)cc2)nc1CN1CCCC(C(=O)NC2CC2)C1 (centres undefined)	2.3	13.7	-1.8	0.9	-1.7	3.9	·
O=C(COC(=O)c1ccc2c(c1)OCO2)Nc1ccccc1OC(F)F	17.2	1.9	1.6	6.9	3.0	·	·
